Experimental data gathered from unrelated publications.
Compare with care: the assays were run in different laboratories.
PIK3CA: Phosphatidylinositol 4,5-bisphosphate 3-kinase catalytic subunit alpha isoform (PIK3CA, Homo sapiens, UniProt P42336)
CYP1A1: Cytochrome P450 1A1 (CYP1A1, Homo sapiens, UniProt P04798)
MAP2K1: Dual specificity mitogen-activated protein kinase kinase 1 (MAP2K1, Homo sapiens, UniProt Q02750)
CELA1: Chymotrypsin-like elastase family member 1 (CELA1, Sus scrofa, UniProt P00772)
PIKFYVE: 1-phosphatidylinositol 3-phosphate 5-kinase (PIKFYVE, Homo sapiens, UniProt Q9Y2I7)

For `Nc1ncc(-c2nc(N3CCOCC3)nc(N3C[C@H]4CC[C@@H](C3)O4)n2)c(C(F)F)n1`, the IC50 was 42.2 nM (PIK3CA; ligand displacement, TR-FRET).
`O=[N+]([O-])c1ccc(N2CCN(S(=O)(=O)c3ccc(F)cc3)CC2)cc1NCc1cccnc1` gave an IC50 of 1900 nM (ATP-sensitive inward rectifier potassium channel 1 (Homo sapiens, UniProt P48048); ion flux, inhibitor).
`COCC1CCCc2c1[nH]c(=O)c(C#N)c2-c1ccc(C)cc1` (centres unmarked) gave an IC50 of 400 nM (High affinity cGMP-specific 3',5'-cyclic phosphodiesterase 9A (PDE9A, Homo sapiens, UniProt O76083); enzyme activity, inhibitor, radiometric).
`CC(=O)N1CCN(c2ccc(OCC3COC(Cn4ccnc4)(c4ccc(Cl)cc4Cl)O3)cc2)CC1` (centres unmarked) gave an IC50 of 230 nM (CYP1A1; enzyme activity, inhibitor, fluorescence).
`Cc1cnc(-c2ccc(-c3ccc(NC(=O)Nc4c(F)cc(F)cc4F)cc3F)c3c2C(=O)NC3)[nH]1` has an IC50 of 42.6 nM (MAP2K1; enzyme activity, inhibitor).
`CCNC(=O)[C@H](CCCNC(=N)CCl)NC(=O)c1ccccc1` gave an IC50 of 2800 nM (Protein-arginine deiminase type-1 (PADI1, Homo sapiens, UniProt Q9ULC6); enzyme activity, inhibitor).
With `CC(C)(C)n1nc(-c2ccc3nc(OC4CC4)ccc3c2)c(C(N)=O)c1N` the IC50 was 2380 nM (MAP2K1; cell-free assay).
With `CC(C)(C)c1c(O)ccc(/C=C2\SC(=S)NC2=O)c1C(C)(C)C` the IC50 was 30000 nM (PIK3CA; enzyme activity, inhibitor, radiometric).
With `CC1(C)C(/C=C/C=C2/N(CCCc3ccccc3)c3ccc(Cl)cc3C2(C)C)=[N+](CCCc2ccccc2)c2ccc(Cl)cc21` the IC50 was 1870 nM (Protein arginine N-methyltransferase 8 (PRMT8, Homo sapiens, UniProt Q9NR22); enzyme activity, inhibitor, radiometric).
`COc1ccc(S(=O)(=O)ON=C2C=C(C)C(=O)C(C)=C2)cc1` has an IC50 of over 100000 nM (Histone acetyltransferase KAT6B (Homo sapiens, UniProt Q8WYB5); enzyme activity, inhibitor, radiometric).
With `O=C1NC(=S)S/C1=C\c1ccc(-c2ccccn2)cc1` the IC50 was over 100000 nM (PIK3CA; enzyme activity, inhibitor, radiometric).
For `C/C=C1\NC(=O)[C@H](C)NC(=O)[C@@H](NC(=O)[C@@H](Cc2ccc(O)cc2)NC(=O)[C@@H](NC(=O)/C(C)=C/C)C(C)C)[C@@H](C)OC(=O)[C@H](CCc2ccc(O)cc2)NC(=O)[C@@H](CCC(=O)O)NC1=O`, the IC50 was 2140 nM (CELA1; enzyme activity, inhibitor, absorbance).
For `COc1cc(O)c(/C=C2\SC(=S)NC2=O)c(OC)c1`, the IC50 was 11000 nM (PIK3CA; enzyme activity, inhibitor, radiometric).
The IC50 of `Cc1ccc(C(C)C)cc1NC(=O)COC(=O)c1cccc(O)c1` is reported as 41900 nM (CELA1; enzyme activity, inhibitor, absorbance).
`CC(C)(O)CC#Cc1ccc2[nH]c3c(c2c1)-c1nc(N)ncc1CCC3` gave an IC50 of 290 nM (PIKFYVE; target engagement in cells, BRET).
The IC50 of `O=C1NC(=S)SC1=Cc1ccc2nccnc2c1` is reported as 2.8 nM (PIK3CA; enzyme activity, inhibitor, radiometric).
With `CC1=C(C#N)[C@@H](c2ccc(C#N)cc2S(C)(=O)=O)N(C)C(=O)N1c1cccc(C(F)(F)F)c1` the IC50 was over 30000 nM (CELA1; enzyme activity, inhibitor).
With `COc1cc(O)c(CC=C(C)C)c(O)c1C(=O)/C=C/c1ccc(O)cc1` the IC50 was 280 nM (CYP1A1; enzyme activity, inhibitor, fluorescence; 15 min, pH 7.4).
The IC50 of `CC(C)(C#Cc1ccc2[nH]c3c(c2c1)-c1nc(N)ncc1CCC3)NS(C)(=O)=O` is reported as 140 nM (PIKFYVE; enzyme activity, inhibitor, ADP detection).
`Cc1ccc(C(C)C)cc1NC(=O)COC(=O)c1ccc(O)cc1O` has an IC50 of 32900 nM (CELA1; enzyme activity, inhibitor, absorbance).
